Results from ChEMBL document CHEMBL1649165, “Activity profile in vitro of micafungin against Spanish clinical isolates of common and emerging species of yeasts and molds” (2009).
Converted amounts (≈) assume the structure as drawn.

Experiments:
Type in all cases: functional
[1] = test system: Naganishia albida; test: Antimicrobial activity against Cryptococcus albidus by broth microdilution method
Procedure, shortened: (§1)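 Clinical isolates of nonfermentative yeasts, tested by broth microdilution following EUCAST recommendations. The only change from that method was a minor modification to improve growth.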

[2] = test system: Hortaea werneckii; test: Antimicrobial activity against Hortaea werneckii by broth microdilution method
[3] = test system: Scytalidium hyalinum; test: Antimicrobial activity against Scytalidium hyalinum by broth microdilution method; conditions: Neoscytalidium hyalinum
Procedure, shortened: (§2)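 Filamentous fungus clinical isolates tested by the AFST-EUCAST reference broth microdilution method for moulds. For echinocandins, the endpoint was the minimum effective concentration: the lowest drug concentration giving aberrant hyphal growth, read with an inverted microscope.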

[4] = test system: Aspergillus glaucus; test: Antimicrobial activity against Aspergillus glaucus by broth microdilution method
Procedure, shortened: (§3)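 Clinical mould isolates, tested by broth microdilution using the AFST-EUCAST reference method for filamentous fungi. For echinocandins, the endpoint was the minimum effective concentration: the lowest drug concentration giving aberrant hyphal growth, read with an inverted microscope.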

[5] = test system: Meyerozyma guilliermondii; test: Antimicrobial activity against Candida guilliermondii by broth microdilution method
Procedure, shortened: (§4)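 Clinical isolates from human patients, tested by broth microdilution using the AFST-EUCAST reference procedure for fermentative yeasts. The MIC was read per that reference method.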

[6] = test system: Aspergillus terreus; test: Antimicrobial activity against Aspergillus terreus by broth microdilution method; procedure, shortened: as §3
[7] = test system: Phialemonium curvatum; test: Antimicrobial activity against Phialemonium curvatum by broth microdilution method; conditions: Thyridium curvatum; procedure, shortened: as §2
[8] = test system: Fusarium proliferatum; test: Antimicrobial activity against Fusarium proliferatum by broth microdilution method; procedure, shortened: as §3
[9] = test system: Candida tropicalis; test: Antimicrobial activity against Candida tropicalis by broth microdilution method; procedure, shortened: as §4
[10] = test system: Exophiala dermatitidis; test: Antimicrobial activity against Exophiala dermatitidis by broth microdilution method
[11] = test system: Penicillium; test: Antimicrobial activity against Penicillium spp. by broth microdilution method; procedure, shortened: as §2
[12] = test system: Diutina rugosa; test: Antimicrobial activity against Candida rugosa by broth microdilution method; procedure, shortened: as §4
[13] = test system: Fusarium equiseti; test: Antimicrobial activity against Fusarium equiseti by broth microdilution method; procedure, shortened: as §3
[14] = test system: Kluyveromyces marxianus; test: Antimicrobial activity against Candida kefyr by broth microdilution method; procedure, shortened: as §4
[15] = test system: Aspergillus ustus; test: Antimicrobial activity against Aspergillus ustus by broth microdilution method; procedure, shortened: as §3
[16] = test system: Scedosporium apiospermum; test: Antimicrobial activity against Scedosporium apiospermum by broth microdilution method; procedure, shortened: as §2
[17] = test system: Fusarium reticulatum; test: Antimicrobial activity against Fusarium reticulatum by broth microdilution method; procedure, shortened: as §2
[18] = test system: Fusarium verticillioides; test: Antimicrobial activity against Fusarium verticillioides by broth microdilution method; procedure, shortened: as §2
[19] = test system: Fusarium solani; test: Antimicrobial activity against Fusarium solani by broth microdilution method; procedure, shortened: as §2
[20] = test system: Fennellia nivea; test: Antimicrobial activity against Aspergillus niveus by broth microdilution method; procedure, shortened: as §3
[21] = test system: Lewia infectoria; test: Antimicrobial activity against Alternaria infectoria by broth microdilution method; procedure, shortened: as §3
[22] = test system: Aureobasidium pullulans; test: Antimicrobial activity against Aureobasidium pullulans by broth microdilution method
[23] = test system: Aspergillus nidulans; test: Antimicrobial activity against Aspergillus nidulans by broth microdilution method; procedure, shortened: as §3
[24] = test system: Aspergillus flavus; test: Antimicrobial activity against Aspergillus flavus by broth microdilution method; procedure, shortened: as §3
[25] = test system: Ustilago; test: Antimicrobial activity against Ustilago spp by broth microdilution method
[26] = test system: Candida orthopsilosis; test: Antimicrobial activity against Candida orthopsilosis by broth microdilution method; conditions: Lodderomyces orthopsilosis; procedure, shortened: as §4
[27] = test system: Rhizopus arrhizus; test: Antimicrobial activity against Rhizopus oryzae by broth microdilution method; procedure, shortened: as §2
[28] = test system: Torulaspora delbrueckii; test: Antimicrobial activity against Candida coliculosa by broth microdilution method; procedure, shortened: as §4
[29] = test system: Trichosporon inkin; test: Antimicrobial activity against Trichosporon inkin by broth microdilution method
Procedure, shortened: (§5)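 Nonfermentative yeast clinical isolates (Rhodotorula, Trichosporon) tested by broth microdilution. The EUCAST yeast recommendations were followed strictly, with one minor modification to improve growth. MIC was read as the endpoint.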

[30] = test system: [Candida] intermedia; test: Antimicrobial activity against Candida intermedia by broth microdilution method; conditions: Sungouiella intermedia; procedure, shortened: as §4
[31] = test system: Mucor; test: Antimicrobial activity against Mucor spp.by broth microdilution method; procedure, shortened: as §2
[32] = test system: Scopulariopsis brevicaulis; test: Antimicrobial activity against Scopulariopsis brevicaulis by broth microdilution method; procedure, shortened: as §2
[33] = test system: Kazachstania pintolopesii; test: Antimicrobial activity against Candida pintolopesii by broth microdilution method; conditions: Arxiozyma pintolopesii; procedure, shortened: as §4
[34] = test system: Aspergillus ochraceus; test: Antimicrobial activity against Aspergillus ochraceus by broth microdilution method; procedure, shortened: as §3
[35] = test system: Rhodotorula glutinis; test: Antimicrobial activity against Rhodotorula glutinis by broth microdilution method; procedure, shortened: as §5
[36] = test system: Fusarium oxysporum; test: Antimicrobial activity against Fusarium oxysporum by broth microdilution method; procedure, shortened: as §3
[37] = test system: Acremonium sp.; test: Antimicrobial activity against Acremonium sp.by broth microdilution method; procedure, shortened: as §3
[38] = test system: Lecythophora hoffmannii; test: Antimicrobial activity against Lecythophora hoffmannii by broth microdilution method; conditions: Coniochaeta hoffmannii; procedure, shortened: as §2
[39] = test system: Coprinellus domesticus; test: Antimicrobial activity against Hormographiella verticillata by broth microdilution method; procedure, shortened: as §2
[40] = test system: Cryptococcus deneoformans; test: Antimicrobial activity against Cryptococcus neoformans var. neoformans by broth microdilution method; procedure, shortened: as §1
[41] = test system: Rhodotorula mucilaginosa; test: Antimicrobial activity against Rhodotorula mucilaginosa by broth microdilution method; procedure, shortened: as §5
[42] = test system: Clavispora lusitaniae; test: Antimicrobial activity against Candida lusitaniae by broth microdilution method; procedure, shortened: as §4
[43] = test system: Cunninghamella bertholletiae; test: Antimicrobial activity against Cunninghamella bertholletiae by broth microdilution method; procedure, shortened: as §3
[44] = test system: Trichosporon domesticum; test: Antimicrobial activity against Trichosporon mycotoxinivorans by broth microdilution method; conditions: Apiotrichum domesticum
Procedure, shortened: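 Spanish human clinical isolates were tested as nonfermentative yeasts by broth microdilution. The method strictly followed the EUCAST recommendations, with a minor modification to improve growth, and the read-out was the MIC.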

## CC[C@@H]([C@H](C)O)n1ncn(-c2ccc(N3CCN(c4ccc(OC[C@@H]5CO[C@@](Cn6cncn6)(c6ccc(F)cc6F)C5)cc4)CC3)cc2)c1=O [POSACONAZOLE]
[1]
  MIC50: 0.25 µg/mL (≈ 0.357 µM)
  MIC90: > 8 µg/mL
[2]
  MIC50: 0.06 µg/mL (≈ 0.0856 µM)
  MIC90: > 8 µg/mL
[3]
  MIC50: 0.06 µg/mL (≈ 0.0856 µM)
  MIC90: > 8 µg/mL
[4]
  MIC50: 0.12 µg/mL (≈ 0.171 µM)
  MIC90: > 8 µg/mL
[5]
  MIC50: 0.12 µg/mL (≈ 0.171 µM)
  MIC90: > 8 µg/mL
[6]
  MIC50: 0.06 µg/mL (≈ 0.0856 µM)
  MIC90: 0.12 µg/mL (≈ 0.171 µM)
[7]
  MIC50: 4 µg/mL (≈ 5.71 µM)
  MIC90: > 8 µg/mL
[8]
  MIC50: > 8 µg/mL
  MIC90: > 8 µg/mL
[9]
  MIC50: 0.02 µg/mL (≈ 0.0285 µM)
  MIC90: 0.03 µg/mL (≈ 0.0428 µM)
[10]
  MIC50: 0.06 µg/mL (≈ 0.0856 µM)
  MIC90: > 8 µg/mL
[11]
  MIC50: 0.25 µg/mL (≈ 0.357 µM)
  MIC90: 4 µg/mL (≈ 5.71 µM)
[12]
  MIC50: 0.03 µg/mL (≈ 0.0428 µM)
  MIC90: > 8 µg/mL
[13]
  MIC50: 4 µg/mL (≈ 5.71 µM)
  MIC90: > 8 µg/mL
[14]
  MIC50: 0.03 µg/mL (≈ 0.0428 µM)
  MIC90: 0.06 µg/mL (≈ 0.0856 µM)
[15]
  MIC50: 0.12 µg/mL (≈ 0.171 µM)
  MIC90: > 8 µg/mL
[16]
  MIC50: 1 µg/mL (≈ 1.43 µM)
  MIC90: 8 µg/mL (≈ 11.4 µM)
[17]
  MIC50: 4 µg/mL (≈ 5.71 µM)
  MIC90: > 8 µg/mL
[18]
  MIC50: 2 µg/mL (≈ 2.85 µM)
  MIC90: > 8 µg/mL
[19]
  MIC50: > 8 µg/mL
  MIC90: > 8 µg/mL
[20]
  MIC50: 0.12 µg/mL (≈ 0.171 µM)
  MIC90: > 8 µg/mL
[21]
  MIC50: 0.5 µg/mL (≈ 0.713 µM)
  MIC90: > 8 µg/mL
[22]
  MIC50: 0.06 µg/mL (≈ 0.0856 µM)
  MIC90: > 8 µg/mL
[23]
  MIC50: 0.06 µg/mL (≈ 0.0856 µM)
  MIC90: 0.25 µg/mL (≈ 0.357 µM)
[24]
  MIC50: 0.12 µg/mL (≈ 0.171 µM)
  MIC90: 0.25 µg/mL (≈ 0.357 µM)
[25]
  MIC50: 0.25 µg/mL (≈ 0.357 µM)
  MIC90: > 8 µg/mL
[26]
  MIC50: 0.03 µg/mL (≈ 0.0428 µM)
  MIC90: > 8 µg/mL
[27]
  MIC50: 2 µg/mL (≈ 2.85 µM)
  MIC90: > 8 µg/mL
[28]
  MIC50: 0.03 µg/mL (≈ 0.0428 µM)
  MIC90: > 8 µg/mL
[29]
  MIC50: 0.06 µg/mL (≈ 0.0856 µM)
  MIC90: 0.12 µg/mL (≈ 0.171 µM)
[30]
  MIC50: 0.03 µg/mL (≈ 0.0428 µM)
  MIC90: > 8 µg/mL
[31]
  MIC50: 4 µg/mL (≈ 5.71 µM)
  MIC90: > 8 µg/mL
[32]
  MIC50: 4 µg/mL (≈ 5.71 µM)
  MIC90: > 8 µg/mL
[33]
  MIC50: 0.03 µg/mL (≈ 0.0428 µM)
  MIC90: > 8 µg/mL
[34]
  MIC50: 0.12 µg/mL (≈ 0.171 µM)
  MIC90: > 8 µg/mL
[35]
  MIC50: 0.25 µg/mL (≈ 0.357 µM)
  MIC90: > 8 µg/mL
[36]
  MIC50: 4 µg/mL (≈ 5.71 µM)
  MIC90: > 8 µg/mL
[37]
  MIC50: 8 µg/mL (≈ 11.4 µM)
  MIC90: > 16 µg/mL
[38]
  MIC50: 0.06 µg/mL (≈ 0.0856 µM)
  MIC90: > 8 µg/mL
[39]
  MIC50: 4 µg/mL (≈ 5.71 µM)
  MIC90: > 8 µg/mL
[40]
  MIC50: 0.12 µg/mL (≈ 0.171 µM)
  MIC90: 0.5 µg/mL (≈ 0.713 µM)
[41]
  MIC50: 2 µg/mL (≈ 2.85 µM)
  MIC90: > 8 µg/mL
[42]
  MIC50: 0.02 µg/mL (≈ 0.0285 µM)
  MIC90: 0.02 µg/mL (≈ 0.0285 µM)
[43]
  MIC50: 4 µg/mL (≈ 5.71 µM)
  MIC90: > 8 µg/mL
[44]
  MIC50: 0.25 µg/mL (≈ 0.357 µM)
  MIC90: > 8 µg/mL
